TAAR1 agonist – agonists of human TAAR1 | hit rate 0.99% among 360,000 | CHO RD-HGA16 TAAR1, Fluo-8 calcium fluorescence; vehicle wells 0%, saturating PEA agonist 100% | activation, % at 3 µM | Q96RJ0;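 active = activation above the mean activation of all test compounds in the run plus 3 SD, cut at about 38% in these data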
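System: CHO-derived RD-HGA16 cells with stable Gα16 and human TAAR1 / Times: 17-24 h plating, Fluo-8 75 min 37 °C, 30 min RT / Technique: calcium-sensitive Fluo-8 signal, excitation 470-495, emission 515-575 nm / Measure: % activation relative to PEA EC100 response / Benchmarks: DMSO and PEA EC100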
TMEM16A act – activates or potentiates the mouse TMEM16A chloride channel. Q8BHY3. HEK293 TMEM16A/YFP-H148Q/I152L, iodide quench fluorescence; active compounds read low. B-score at 10 µM. hit rate 0.3% among 340,000. AID 623877;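 active = fluorescence-ratio B-score plate-corrected deviation score at least 3 library SD below zero, with starting fluorescence score within 5 deviations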;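 also: channel opened by trigger with iodide after compound preincubation; score built on the fluorescence ratio of max minus min over baseline; more negative score means more quench and so TMEM16A activation or potentiation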
TAAR1 antag – antagonists of human TAAR1; AID 624466; inhibition, % at 3 µM; hit rate 1.5% among 360,000; Q96RJ0; CHO RD-HGA16 TAAR1, Fluo-8 calcium fluorescence, antagonist;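 active = inhibition above a per-plate cutoff, the mean inhibition of test compounds on that plate plus 3 SD, cut at about 49% in these data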
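Test system – hTAAR1-expressing CHO RD-HGA16 cells, Gα16-coupled · Reagent – β-PEA at EC80 concentration, post-compound challenge · Compound dosing – 3 µM, single point · Timing – 140 s kinetic read after compound, 140 s after agonist · Detection – Fluo-8 intracellular calcium dye fluorescence, real-time kinetic reads · Control set – DMSO and EC80 PEA controls · Repeats – n of 1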
ANO1 block – mouse TMEM16A channel inhibition, primary screen; Q8BHY3; HEK293 TMEM16A/YFP iodide influx fluorescence, ionomycin; normalized B-score (activity score, 25-100; higher = stronger inhibition) at 10 µM; hit rate 1.2% among 310,000; AID 588511;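 active = ratio plate-corrected score three or more library SD toward inhibition, starting fluorescence score within five deviations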;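 also: score derived from kinetic fluorescence span divided by baseline fluorescence per well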
CRFBP-R2 agonist – CRF-BP/CRF-R2 complex agonism. hit rate 0.46% among 350,000. activation, % at 13.2 µM. AID 588473. HEK293 CRF-R2/CRF-BP, calcium dye fluorescence (FLIPR); percent of saturating CRF peptide response;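 active = activation of at least 50%, plus an integration ratio under a set limit after plate pattern correction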
CRFBP-R2 block – antagonists of CRF-binding protein/CRF-R2 receptor complex; hit rate 0.59% among 350,000; HEK293 CRF-R2/CRF-BP, CRF-induced calcium fluorescence; AID 588475; inhibition, % at 11.8 µM;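 active = inhibition of the ligand-induced calcium signal above about 50% at the single tested concentration, limit read from the data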
TMEM16A reconf – re-confirmation of mouse TMEM16A chloride channel inhibitors; inhibition, % at 10 µM; hit rate 39% among 2,300; HEK293 TMEM16A/YFP-H148Q, iodide quench fluorescence; ionomycin added to raise cell calcium; shares compounds with ANO1 block;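 active = mean duplicate percent inhibition, scaled so buffer wells are 0 and the reference blocker 100, over three buffer SD above buffer mean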
TMEM16A Ca cntr – alters calcium mobilization in TMEM16A HEK293 cells, counter-screen; shares compounds with ANO1 block; TMEM16A/YFP HEK293, Fluo4 calcium mobilization; calcium response (% of ionomycin), % at 10 µM; hit rate 2% among 2,300; AID 652231;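 active = duplicate-averaged calcium signal over 20% of the ionomycin maximum, relative to buffer baseline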;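 also: each well's signal is peak minus trough fluorescence divided by its pre-addition baseline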
YFP-HEK293 quench – acts in parental YFP-HEK293 cells lacking TMEM16A, counter-screen; iodide YFP quench, ionomycin; AID 652233; 2,300 tested, under 10 active; YFP ratio F(max-min)/F0 at 10 µM; shares compounds with ANO1 block;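 active = yellow fluorescent protein signal ratio exceeding the buffer control mean by over 5 SD of those controls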;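 also: ratio is mean of duplicate wells from kinetic YFP trace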
ClC-1 inh – rat ClC-1 inhibition, TMEM16A specificity screen. shares compounds with ANO1 block. CHO ClC-1-YFP, iodide influx fluorescence quench; iodide control reads 0, buffer control 100. ratio percent, % at 10 µM. 2,300 tested, under 10 active;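 active = duplicate-mean ratio percent above the mean of iodide-only control wells, which defines zero, plus 5 of their SD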;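 also: higher percent means stronger block of ClC-1 iodide influx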
A number is an active result; 0 = inactive; - = no result given. A selection: hits, their analogues and other compounds. The true share with any hit is near 3.9%.

SMILES	TAAR1 agonist	TMEM16A act	TAAR1 antag	ANO1 block	CRFBP-R2 agonist	CRFBP-R2 block	TMEM16A reconf	TMEM16A Ca cntr	YFP-HEK293 quench	ClC-1 inh
O=C(N/N=C/c1cccnc1)c1cccc(NC(=O)c2ccc(Cl)cc2)c1	-	0	-	0	0	0	-	-	-	-
CCc1ccc(CN2CCN(C(=O)c3cccc(OC)c3OC)CC2)cc1	0	0	0	25	0	0	0	0	0	0
Cc1cccc(C)c1OCc1cc(C(=O)N2CCN(c3ccc(F)cc3)CC2)no1	0	0	0	25	0	0	24%	0	0	0
O=C(CCN1C(=O)/C(=C/c2ccco2)SC1=S)Nc1ccc(O)cc1C(=O)O	0	0	0	0	0	0	0	0	0	0
Cc1ccc(OCc2nc(C#N)c(NCc3ccc4c(c3)OCO4)o2)cc1	0	0	0	25	0	0	16%	0	0	0
CCCCCCCCCC(=O)NNC(=O)c1c(O)c2ccccc2n(CC)c1=O	0	0	0	0	0	0	-	-	-	-
COc1ccc(O)c(C(=O)c2cnc3c(c2)c(=O)[nH]c(=O)n3C)c1	0	0	0	0	0	0	-	-	-	-
S=C(NCC1CCCO1)N1CCN(c2nc(-c3ccccc3)cs2)CC1 (stereo not given)	0	0	0	25	0	0	18%	0	0	0
O=C(O)CN1C(=O)/C(=C\c2cccc(OC(=O)c3ccco3)c2)SC1=S	0	0	0	0	0	0	-	-	-	-
CC(=O)Nc1ccc(S(=O)(=O)N2CCCCC2c2cccnc2)cc1 (stereo not given)	0	0	0	0	0	0	-	-	-	-
O=C(COc1ccc(Cl)cc1)Nc1ccc(Cc2ccncc2)cc1	0	0	0	25	0	0	17%	0	0	0
CCOC(=O)c1[nH]c2ccc(OC)cc2c1NC(=O)CN1CCSCC1	0	0	0	100	0	0	0	0	0	0
COc1cccc(N2CCN(C(=O)c3cn(Cc4ccccc4)nc3-c3cccnc3)CC2)c1	0	0	0	-	0	0	-	-	-	-
Cc1ccc(NC(=O)CNc2cccc(C)c2C)c(C)c1	0	0	0	100	0	0	0	0	0	0
O=C(CCc1ccccc1)Nc1ccccc1F	0	0	0	100	0	0	0	0	0	0
COC(=O)c1cc(-c2ccc(OC)c(OC)c2)c2c(=O)[nH]c(=O)n(C)c2n1	0	0	0	0	0	0	-	-	-	-
Cn1c(CNc2nc3ccccc3n2CCN2CCCCC2)nc2ccccc21	0	0	0	25	0	0	0	0	0	0
Cc1cc(NC(C)c2ccccc2)n2ncc(-c3ccccc3)c2n1 (stereo not given)	0	0	0	100	0	0	0	0	0	0
C[C@H](CO)N1C[C@H](C)[C@@H](CN(C)C(=O)Nc2ccc3c(c2)OCO3)Oc2ccc(NC(=O)CCC(F)(F)F)cc2C1=O	0	0	0	-	0	0	-	-	-	-
c1ccc(-c2nc(CSc3nnc(-c4cccs4)o3)cs2)cc1	0	0	0	100	0	0	0	0	0	0
CC(C)(C)C1=Nn2c(nnc2-c2ccccn2)SC1	0	0	0	0	0	0	0	0	0	0
CCOC(=O)c1csc(Nc2nc3ccc(F)cc3s2)n1	0	0	0	100	0	0	0	0	0	0
COc1ccc(C2C3=C(CC(C)(C)CC3=O)Nc3n[nH]c(C)c32)cc1 (stereo not given)	0	0	0	100	0	0	0	0	0	0
O=C(OCc1csc(-c2ccccc2)n1)c1ccc(O)cc1	0	0	0	100	0	0	0	0	0	0
O=C(NCc1ccc(Cl)cc1)c1ccccc1Oc1ccccc1	0	0	0	100	0	0	0	0	0	0
SMILES	TAAR1 agonist	TMEM16A act	TAAR1 antag	ANO1 block	CRFBP-R2 agonist	CRFBP-R2 block	TMEM16A reconf	TMEM16A Ca cntr	YFP-HEK293 quench	ClC-1 inh
Cc1cccc2sc(NC(=O)CN(C)S(=O)(=O)c3cccs3)nc12	0	0	0	0	0	0	-	-	-	-
CCOC(=O)N1CCN(C(=O)Cn2ncc3ccccc32)CC1	0	0	0	0	0	0	-	-	-	-
Cc1ccc(Oc2ccccc2NC(=O)CSCC(=O)Nc2cc(C)on2)cc1	0	0	0	0	0	0	22%	0	0	0
Cc1cc(C)c(S(=O)(=O)c2ccccc2C)c(SCC(C)C)n1	0	0	0	100	0	0	0	0	0	0
COc1ccccc1C(=O)NCCC(=O)NCC1CCCO1 (stereo not given)	0	0	0	-	0	0	-	-	-	-
O=C(Nc1ccc2c(c1)OCCO2)C1CCC1	0	0	0	100	0	0	0	0	0	0
COC(=O)c1ccc(Cn2c(C)c(C(=O)NCc3ccc([N+](=O)[O-])cc3)sc2=O)o1	0	-	0	-	-	-	-	-	-	-
O=C(COc1ccc2c3c(c(=O)oc2c1)CCCC3)N1C[C@H]2C[C@@H](C1)c1cccc(=O)n1C2	0	0	0	0	0	0	-	-	-	-
CCOC(=O)c1cccc(NC(=O)C2CCN(S(=O)(=O)c3cccs3)CC2)c1	-	0	-	0	0	0	-	-	-	-
CCCCn1c(SCC(=O)N2CCCC2)nnc1-c1ccccc1	0	0	0	100	0	0	0	0	0	0
O=C(Nc1ccccc1)c1ccc(CN2CCc3ccccc3C2)cc1	0	0	0	0	0	0	-	-	-	-
COc1cc(NC(=O)CSCC(=O)Nc2cccc(C(F)(F)F)c2)c(Cl)cc1Cl	0	0	0	100	0	0	0	0	0	0
O=C(O)c1c(NC(=O)c2cccc3ccccc23)sc2c1CCC2	0	0	0	100	0	0	24%	0	0	0
Cc1ccc(N2C(=O)/C(=C\c3ccco3)SC2=S)cc1	0	0	0	100	0	0	0	0	0	0
CC(C)[C@H](NC(=O)N1CC(=O)Nc2ccccc21)C(=O)N[C@@H](C(=O)O)c1ccccc1	0	0	0	0	0	0	-	-	-	-
COc1ccc(C2c3[nH]c4ccccc4c3C[C@H]3C(=O)N(c4ccccc4C(=O)N4CCC[C@H]4C(=O)O)C(=O)N23)cc1 (stereo not given in full)	0	0	0	0	0	0	-	-	-	-
Nc1[nH]c2cc([N+](=O)[O-])ccc2c1-c1ccccn1	0	0	69	0	0	0	21%	0	0	0
Cc1ccc(C(=O)CSc2nc3ccccc3c(=O)[nH]2)cc1	0	0	0	100	0	0	0	0	0	0
CCOC(=O)C1CCCN(S(=O)(=O)c2ccc(S(=O)(=O)N(CC)CC)cc2)C1 (stereo not given)	0	0	0	25	0	0	0	0	0	0

Screens: PubChem BioAssay, several laboratories
